NPY Y1 blocker: NPY-Y1 (human) receptor antagonism. P25929. HEK293-CNG Y1 cells, membrane potential fluorescence; NPY at EC95, then isoproterenol. inhibition, % at 3.6 µM. 1% of 200,000 active;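 active = inhibition above the campaign mean inhibition of all tested compounds plus 3 SD, cut at about 20% in these data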
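Benchmarks – high control isoproterenol alone, low control NPY with isoproterenol · Material – HEK293 Y1/CNG channel cell line · Times – dye 3 h, compound 60 min room temperature, stimulation 45 min · Probe or stimulus – NPY (25 nM), isoproterenol (1 µM), Ro 20-1724 (25 µM) · Evaluation – % inhibition of NPY effect · Signal – fluorescence, membrane potential probe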
EP2 modulator: modulates human prostaglandin E2 receptor EP2 signaling | P43116 | induction, % at 25 µM | AID 940 | 0.83% of 260,000 active | EP2-expressing cells, cAMP HTRF FRET, PGE2 co-stimulation;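 active = compounds whose cAMP rise, as percent of the full-agonist control response, exceeds 60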;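 also: rat C6 glioma line stably carrying human EP2 under a CMV promoter; the protocol text gives 20 µM as final concentration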
NPY Y2 blocker: NPY-Y2 (human) receptor antagonism. inhibition, % at 2.7 µM. 0.99% of 140,000 active. NPY-Y2 expressing cells, antagonist mode. P49146
Target sequence (P49146 whole entry, looked up): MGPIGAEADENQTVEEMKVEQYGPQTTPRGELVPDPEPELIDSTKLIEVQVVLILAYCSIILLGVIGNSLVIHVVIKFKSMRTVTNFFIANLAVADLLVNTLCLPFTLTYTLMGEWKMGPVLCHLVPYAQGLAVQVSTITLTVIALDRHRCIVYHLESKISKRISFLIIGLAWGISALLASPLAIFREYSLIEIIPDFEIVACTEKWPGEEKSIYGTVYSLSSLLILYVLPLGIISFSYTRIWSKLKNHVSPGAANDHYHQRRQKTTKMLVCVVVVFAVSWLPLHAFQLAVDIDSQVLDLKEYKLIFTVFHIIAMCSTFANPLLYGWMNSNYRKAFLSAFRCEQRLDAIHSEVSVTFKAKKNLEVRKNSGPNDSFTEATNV
EP2 antag: inhibitors of human EP2 prostaglandin E2 receptor; C6 glioma cells expressing human EP2, cAMP TR-FRET; cells stimulated with saturating PGE2; AID 1422; 0.52% of 260,000 active; inhibition, % at 25 µM; P43116;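 active = percent inhibition above 40 after rounding to a whole number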;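 also: rat C6 glioma host cells with rolipram phosphodiesterase inhibitor present; the protocol text gives 20 µM as final concentration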
NPY1 pot ag: human NPY-Y1 potentiation or agonism, primary screen | NPY-Y1 expressing cells, potentiator/agonist activation | AID 1304 | 0.37% of 220,000 active | P25929 | activation, % at 3.6 µM; in the data active = activation above about 33%, passing the limit was not always enough;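 also: cells stimulated with NPY at EC10 then isoproterenol at EC100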
NPY-Y2 PAM-ag: potentiators or agonists of human neuropeptide Y receptor Y2 | P49146 | cells expressing NPY-Y2, potentiator/agonist read-out | activation, % at 3.6 µM | 0.45% of 220,000 active | AID 1359; in the data active = activation above about 27%;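 also: cells stimulated with NPY near EC25 plus isoproterenol at EC100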
NPY-Y1 ant conf: confirmation of human neuropeptide Y receptor Y1 antagonists | HEK293-CNG NPY-Y1, membrane potential fluorescence, cAMP; NPY challenge against isoproterenol-raised cAMP | AID 1254 | inhibition, % at 3.6 µM | 21% of 1,200 active | shares compounds with NPY Y1 blocker; in the data active = inhibition above about 20%
NPY-Y2 antag ct: counter-screen for NPY-Y1 antagonists: human NPY-Y2 antagonism; shares compounds with NPY Y1 blocker; HEK293 NPY-Y2 CNG membrane potential fluorescence; cells given NPY, then isoproterenol; inhibition, % at 3.6 µM; 28% of 1,200 active; AID 1255
Numbers stand for hits; i = inactive; nt = not tested or not shown. Sampled rows, rich in hits. Any-hit rate of the full collection: about 2.8%. Rule as the data show it, unless noted: active = inhibition above about 17%; inactive = the rest.

SMILES | NPY Y1 blocker | EP2 modulator | NPY Y2 blocker | EP2 antag | NPY1 pot ag | NPY-Y2 PAM-ag | NPY-Y1 ant conf | NPY-Y2 antag ct
COc1cccc(C2=NN(C(=O)c3ccc(C)o3)C(O)(C(F)(F)F)C2)c1 (centres undefined) | 31 | i | nt | i | i | i | i | i
COc1ccc(-c2n(CC(=O)OC3CC(C)CCC3C(C)C)c3ccccc3[n+]2C)cc1 (centres undefined) | 150 | i | nt | i | i | i | 135 | 91
CCOc1ccccc1NC(=O)CSc1nc2cc(OC)ccc2cc1CC | nt | i | nt | i | nt | nt | nt | nt
Cc1ccc2[nH]c(=O)c(C(c3nnnn3C(C)(C)C)N(Cc3ccco3)CC3CCCO3)cc2c1 (centres undefined) | i | i | i | i | i | i | nt | nt
Cc1cc2c(o1)c1cnn(CC(=O)N3CC(C)CC(C)C3)c(=O)c1n2C (centres undefined) | nt | i | nt | nt | nt | nt | nt | nt
COc1ccc(C(=O)Nc2ccc(-c3ccc(C)o3)cc2)cc1S(=O)(=O)N1CCOCC1 | 20 | i | i | i | i | i | i | i
Cc1ccc(CSc2ncccc2C(=O)O)cc1 | 23 | i | i | i | i | i | i | i
Fc1ccc(C(c2nnnn2Cc2ccco2)N2CCN(C3CCCCC3)CC2)cc1 (centres undefined) | 29 | i | i | i | i | i | i | i
Cc1cc2nc(SCC(=O)Nc3ccccc3Cl)[nH]c2cc1C | nt | i | nt | i | nt | nt | nt | nt
c1ccc2c(NC3CCCC3)nnc(NC3CCCC3)c2c1 | 23 | i | i | i | i | i | i | 35
CCCCCc1cc(O)c2c(C)cc(=O)oc2c1 | i | i | i | i | i | i | nt | nt
CCn1nc(C)c(NS(=O)(=O)c2ccc3c(c2)NC(=O)C(C)O3)c1C (centres undefined) | nt | i | nt | i | nt | nt | nt | nt
CCNC(=S)N(CCO)Cc1cc2ccc(OC)cc2[nH]c1=O | nt | i | nt | i | nt | nt | nt | nt
Oc1ccc(-c2nc3cnccn3c2NCc2ccc3c(c2)OCO3)cc1O | nt | i | nt | i | nt | nt | nt | nt
CCCC(c1nnnn1C(C)(C)C)N(Cc1ccc(C)cc1)Cc1cc2cc(C)ccc2[nH]c1=O (centres undefined) | nt | i | nt | i | nt | nt | nt | nt
Cc1cccc2cc(CN(Cc3ccccc3)C(=S)NCCCN(C)C)c(=O)[nH]c12 | 28 | i | nt | i | i | i | i | i
CC(C)Oc1cccc(NC(=O)C2CC(=O)N(c3ccccc3)C2)c1 (centres undefined) | nt | i | nt | i | nt | nt | nt | nt
Cc1ccc(S(=O)(=O)N2CCOCC2)cc1NC(=O)CN1CCC(Cc2ccccc2)CC1 | 30 | i | nt | i | i | i | i | i
CCOc1cccc2sc(N(CCN(CC)CC)C(=O)c3ccc(S(=O)(=O)N4CCCCC4)cc3)nc12 | 26 | i | nt | i | i | i | i | i
COc1ccc(N2CC(C(=O)Nc3ccc(Cl)cc3Cl)CC2=O)cc1 (centres undefined) | nt | i | nt | i | nt | nt | nt | nt
CCc1nnc(NC(=O)CSc2nc3c(C)cc(C)cc3cc2C#N)s1 | nt | i | nt | i | nt | nt | nt | nt
Cc1nc2ccc(F)cc2cc1C(=O)NCc1ccco1 | i | i | i | i | i | i | nt | nt
Cc1ccc(CNC(=O)CCc2nc(-c3cccs3)no2)cc1 | 21 | i | i | i | i | i | i | i
CC(=O)c1sc(NC(=O)c2cc3c(C)nn(-c4ccccc4)c3s2)nc1C | i | i | i | i | i | i | nt | nt
CCCCOc1cccc(OCCCC)c1C(=O)Nc1cc(C)on1 | 51 | i | i | i | i | i | 22 | i
Cc1ccc(SCC(=O)N=C2NC(=O)CS2)cc1 | 23 | i | nt | i | i | i | i | i
Cc1cc(OCC(=O)N2CCc3ccccc3C2)c2c(-c3ccccc3)cc(=O)oc2c1 | 21 | i | i | i | i | i | i | i
C=CCOc1ccccc1CN1CCC(CO)(CCOc2ccccc2)CC1 | 27 | i | nt | i | i | i | i | i
C=CCNCC(=O)N1N=C(c2ccc3ccccc3c2)CC1c1ccc(OC)cc1 (centres undefined) | 32 | i | nt | i | i | i | 32 | 50
CNCc1cc(Cl)cc(OC)c1OC(C)C | 24 | i | nt | i | i | i | 24 | i
